Test results from ChEMBL document CHEMBL4052593, “Pharmacokinetic Analysis and in Vivo Antitumor Efficacy of Taccalonolides AF and AJ” (J Nat Prod, 2017).
Activity calls are given as the source filed them. The rule behind the calls is not given here.

Legend:
MDA-MB-435 [1] = assay: Antiproliferative activity against human MDA-MB-435 cells assessed as cell growth inhibition in presence of 1% FBS by sulforhodamine B assay; assay type: functional
Outline: (§1)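 MDA-MB-435 cells, normally kept in IMEM with 10% FBS and gentamicin, were exposed to concentration-response series in medium holding 0.1%, 1% or 10% serum. Growth was measured by sulforhodamine B staining. Cell density at the time of drug addition marked the line between antiproliferative and cytotoxic effect. GI50 was taken from the curves. Three independent experiments were run, each concentration in triplicate, reported as mean ± SEM.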

MDA-MB-435 [2] = assay: Antiproliferative activity against human MDA-MB-435 cells assessed as cell growth inhibition at 1 nM in presence of 10% FBS by sulforhodamine B assay relative to control; settings: MDA-MB-435, read-out: GI
MDA-MB-435 [3] = assay: Antiproliferative activity against human MDA-MB-435 cells assessed as cell growth inhibition at 1 nM in presence of 1% FBS by sulforhodamine B assay relative to control; settings: MDA-MB-435, read-out: GI
MDA-MB-435 [4] = assay: Antiproliferative activity against human MDA-MB-435 cells assessed as cell growth inhibition at 1 nM in presence of 0.1% FBS by sulforhodamine B assay relative to control; settings: MDA-MB-435, read-out: GI
MDA-MB-435 [5] = assay: Antiproliferative activity against human MDA-MB-435 cells assessed as cell growth inhibition in presence of 10% FBS by sulforhodamine B assay; assay type: functional; outline: as §1
MDA-MB-435 [6] = assay: Antiproliferative activity against human MDA-MB-435 cells assessed as cell growth inhibition in presence of 0.1% FBS by sulforhodamine B assay; assay type: functional; outline: as §1
MDA-MB-435 [7] = assay: Ratio of GI50 for human MDA-MB-435 cells in presence of 1% FBS to GI50 for human MDA-MB-435 cells in presence of 0.1% FBS; assay type: functional
Outline: (§2)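 MDA-MB-435 human melanoma cells were kept in IMEM with 10% FBS. They were tested across a concentration range in 0.1, 1 or 10% serum using sulforhodamine B, with cell density at drug addition as the cytotoxicity baseline. GI50 in 1% or 10% serum was divided by GI50 in 0.1% serum. Three independent experiments, each concentration in triplicate.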

Mus musculus [8] = assay: Elimination half life in athymic nude mouse at 300 ug, iv after 2 hrs by LC-MS analysis; assay type: ADME, organism-based; settings: in vivo
Outline: (§3)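 Female athymic nude mice, 6–7 weeks old, got a 300 µg IV tail-vein bolus. Plasma was taken from 3–5 mice per time point (pre-dose, end of infusion, 0.25, 0.5, 1, 2 h), ethyl acetate-extracted and quantified by LC-MS against weighted (1/X2) calibration curves. Noncompartmental analysis: Cmax by inspection, t1/2 from the last two log points, AUC by linear trapezoid extrapolated to infinity, CL = dose/AUC.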

SCC-4 [9] = assay: Antitumor activity against human SCC4 cells xenografted in athymic nude mouse assessed as tumor burden at 80 ug administered intratumorally on day 0 and day 3 measured on day 10 post dose; assay type: functional
Outline: (§4)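 Female athymic nude mice, 6–7 weeks old, received 1 × 10^6 SCC-4 cells subcutaneously in the rear flank. Treatment began when tumors averaged 200 mm3. Under isoflurane, tumors were injected directly on days 0 and 3 with drug in 100 µL PBS with final 8% ethanol, or with vehicle only; the total dose was split between the two days. Calipers were read every 2–4 days and volume taken as width × length × height. Body weight and toxicity were monitored. Groups were compared over 17 days by two-way ANOVA with Tukey post-hoc; time for tumors to reach 1,500 mm3 was also tracked.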

Mus musculus [10] = assay: Clearance in athymic nude mouse at 300 ug, iv after 2 hrs by LC-MS analysis; assay type: ADME, organism-based; settings: in vivo; outline: as §3
Liver [11] = assay: Half life in human liver microsomes in absence of NADPH by LC-MS/MS analysis; assay type: ADME, microsome
SCC-4 [12] = assay: Antitumor activity against human SCC4 cells xenografted in athymic nude mouse assessed as reduction in tumor burden at 80 ug administered intratumorally on day 0 and day 3 measured on day 51 post dose; assay type: functional, cell-based; outline: as §4
Liver [13] = assay: Half life in human liver microsomes in presence of NADPH by LC-MS/MS analysis; assay type: ADME, microsome
Mus musculus [14] = assay: AUC in athymic nude mouse at 300 ug, iv after 2 hrs by LC-MS analysis; assay type: ADME, organism-based; set-up: dose 300 ug, time < 2 hr, route intravenous; settings: in vivo; outline: as §3
MDA-MB-435 [15] = assay: Ratio of GI50 for human MDA-MB-435 cells in presence of 10% FBS to GI50 for human MDA-MB-435 cells in presence of 0.1% FBS; assay type: functional; outline: as §2
HeLa = assay: Antiproliferative activity against human HeLa cells after 48 hrs by SRB assay; assay type: functional, cell-based
Mus musculus [16] = assay: Toxicity in athymic nude mouse xenografted with human SCC4 cells assessed as weight loss at 40 ug administered intratumorally on day 0 and day 3 measured up to 2 weeks; settings: in vivo, other, 336 h
Outline: (§5)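 SCC-4 cells (1 × 10^6) were implanted subcutaneously in the rear flank of 6–7 week old female athymic nude mice. At an average tumor volume of 200 mm3, mice were grouped. Tumors were injected on days 0 and 3 with drug in 100 µL PBS containing 8% ethanol, or vehicle, under isoflurane. Mice were monitored for weight loss and toxicity; tumors were measured with calipers every 2–4 days.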

Liver [17] = assay: Intrinsic clearance in human liver microsomes in presence of NADPH by LC-MS/MS analysis; assay type: ADME, microsome
SCC-4 [18] = assay: Antitumor activity against human SCC4 cells xenografted in athymic nude mouse assessed as tumor growth inhibition at 40 ug administered intratumorally on day 0 and day 3 measured up to 2 weeks; assay type: functional, cell-based; outline: as §4
Mus musculus [19] = assay: Cmax in athymic nude mouse at 300 ug, iv after 2 hrs by LC-MS analysis; assay type: ADME, organism-based; set-up: dose 300 ug, route intravenous; settings: in vivo; outline: as §3
Liver [20] = assay: Intrinsic clearance in human liver microsomes in absence of NADPH by LC-MS/MS analysis; assay type: ADME, microsome
Mus musculus [21] = assay: Toxicity against athymic nude mouse xenografted with human SCC4 cells assessed as weight loss at 40 ug administered intratumorally on day 0 and day 3 measured up to day 17 post dose; settings: in vivo, other; outline: as §5
SCC-4 [22] = assay: Antitumor activity against human SCC4 cells xenografted in athymic nude mouse assessed as tumor growth inhibition at 20 ug administered intratumorally on day 0 and day 3 measured every 2 to 4 days up to 2 weeks; assay type: functional, cell-based; outline: as §4
Plasma = assay: Drug uptake in athymic nude mouse plasma at 300 ug, iv after 2 hrs by LC-MS analysis; assay type: ADME, organism-based; settings: in vivo; outline: as §3
SCC-4 [23] = assay: Antitumor activity against human SCC4 cells xenografted in athymic nude mouse assessed as tumor growth inhibition at 40 to 80 ug administered intratumorally on day 0 and day 3 measured on day 14 post dose; assay type: functional, cell-based; outline: as §4
SCC-4 [24] = assay: Antitumor activity against human SCC4 cells xenografted in athymic nude mouse assessed as tumor growth inhibition at 40 to 80 ug administered intratumorally on day 0 and day 3 measured on day 17 post dose; assay type: functional, cell-based; outline: as §4
SCC-4 [25] = assay: Antitumor activity against human SCC4 cells xenografted in athymic nude mouse assessed as tumor growth inhibition administered intratumorally on day 0 and day 3 measured up to day 17 post dose; assay type: functional, cell-based; outline: as §4

## CC(=O)O[C@H]1C(=O)[C@@]2(C)[C@H]([C@H](OC(=O)c3ccccc3)[C@]3(O)C[C@H](OC(=O)[C@H](O)[C@@H](NC(=O)c4ccccc4)c4ccccc4)C(C)=C1C3(C)C)[C@]1(OC(C)=O)CO[C@@H]1C[C@@H]2O [PACLITAXEL]
MDA-MB-435 [1]
  GI50: 1.9 nM
MDA-MB-435 [2]
  inhibition of growth at 0.001 µM: 9%
MDA-MB-435 [3]
  inhibition of growth at 0.001 µM: 27%
MDA-MB-435 [4]
  inhibition of growth at 0.001 µM: 54%
MDA-MB-435 [5]
  GI50: 3.4 nM
MDA-MB-435 [6]
  GI50: 1 nM

## CC(=O)O[C@@H]1[C@H]2[C@H]3[C@H]([C@H](OC(C)=O)[C@H](OC(C)=O)[C@]2(C)[C@H]2[C@H](C)[C@H]4O[C@]45OC(=O)[C@@](C)(O)[C@]5(C)[C@H]12)[C@]1(C)[C@H](C[C@@H]2O[C@@H]2[C@@H]1OC(C)=O)C(=O)[C@@H]3O
MDA-MB-435 [7]
  RatioGI50: 1.2
MDA-MB-435 [1]
  GI50: 30 nM
Mus musculus [8]
  beta t1/2: 0.733 h
SCC-4 [9]
  Activity: <1500 mm3
Mus musculus [10]
  CL: 240 mL/h
Liver [11]
  t1/2: > 4 h
SCC-4 [12]
  Activity: Active
MDA-MB-435 [5]
  GI50: 47 nM
Liver [13]
  t1/2: 1.38 h
Mus musculus [14]
  AUC: 1300 ng·h/mL
MDA-MB-435 [15]
  RatioGI50: 1.9
HeLa
  IC50: 24 nM
Mus musculus [16]
  Activity: Non-Toxic
Liver [17]
  CLH: 8.3 µL/min/mg
SCC-4 [18]
  TGI: Active
MDA-MB-435 [6]
  GI50: 25 nM
Mus musculus [19]
  Cmax: 8600 ng/mL

## CC(=O)CC(c1ccccc1)c1c(O)c2ccccc2oc1=O (stereo not given) [WARFARIN]
Liver [17]
  CLH: 0 µL/min/mg

## CC(=O)O[C@H]1[C@H]2[C@H]([C@@H]3[C@@H](O)[C@@H]4[C@H]([C@H](C)[C@H]5O[C@]56OC(=O)[C@@](C)(O)[C@]46C)[C@@]3(C)[C@H]1OC(C)=O)[C@@H](O)C(=O)[C@H]1C[C@@H]3O[C@@H]3[C@H](OC(C)=O)[C@]21C
MDA-MB-435 [7]
  RatioGI50: 1.2
MDA-MB-435 [1]
  GI50: 7 nM
Liver [20]
  CLH: 300 µL/min/mg
Mus musculus [8]
  beta t1/2: 0.135 h
SCC-4 [9]
  Activity: <1500 mm3
Mus musculus [10]
  CL: 85 mL/h
Mus musculus [21]
  Activity: Non-Toxic
SCC-4 [22]
  TGI: inactive
Liver [11]
  t1/2: > 4 h
MDA-MB-435 [5]
  GI50: 9 nM
Liver [13]
  t1/2: 0.783 h
Mus musculus [14]
  AUC: 3500 ng·h/mL
MDA-MB-435 [15]
  RatioGI50: 1.5
Plasma
  Drug uptake: Not Active
SCC-4 [23]
  TGI: Active
HeLa
  IC50: 4 nM
Liver [17]
  CLH: 15 µL/min/mg
SCC-4 [24]
  TGI: Active
MDA-MB-435 [6]
  GI50: 6 nM
Mus musculus [19]
  Cmax: 19000 ng/mL
SCC-4 [25]
  TGI: Dose-dependent effect
